These results are taken from ChEMBL document CHEMBL1949625, “Hydroxyl may not be indispensable for raltegravir: Design, synthesis and SAR Studies of raltegravir derivatives as HIV-1 inhibitors” (Eur J Med Chem, 2012).

Broadly, the inhibition is the change of the read-out against control, counted positive when it falls. As usually defined, the IC50 is the concentration needed to halve the response being measured.

Data set [1] can be described thus: Cytotoxicity against human TZM-bl cells after 48 hrs by MTT assay. The data set is classed as cell-based. An outline of the steps: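 TZM-bl cells plated and incubated 18 h at 37 °C, then exposed to compounds for 48 h. MTT (5 mg/mL, 20 uL) added for 3 h at 37 °C; plates shaken 10 min at room temperature. OD550 read with 690 nm reference.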
For data set [2], the system named is Human immunodeficiency virus 1. Put plainly: Antiviral activity against HIV1 harboring VSV glycoprotein-G co-transfected with luciferase gene infected in human TZM-bl cells assessed as inhibition of viral replication at 10 uM after 48 hrs by microplate luminometer based luciferase assay. The conditions noted are these: for inhibition at 10 µM: Human immunodeficiency virus 1, TZM-bl, 48 h. The data set is classed as functional. An outline of the steps: (§1)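 TZM-bl cells seeded at 10^4 cells/well; next day compounds (from DMSO stocks) added, then pseudotyped virus; final DMSO 2% in all wells. Incubated 48 h at 37 °C, humidified CO2. Steady-glow substrate added directly, lysis 20 min in dark, luciferase luminescence read. AZT and MK-0518 as assay controls. Primary screen run at 10 μM.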

The subject of data set [3] is Human immunodeficiency virus 1. Kind of data set: Antiviral activity against HIV1 harboring VSV glycoprotein-G co-transfected with luciferase gene infected in human TZM-bl cells assessed as inhibition of viral replication after 48 hrs by microplate luminometer based luciferase assay. It is filed as functional, organism-based. The conditions noted are these: Human immunodeficiency virus 1, TZM-bl. An outline of the steps:
as §1

With `COc1nc(C(C)(C)NC(=O)c2nnc(C)o2)nc(C(=O)NCc2ccc(F)cc2)c1[O-].[K+]`, the Activity result in data set [1] was “Non-toxic”. Also, the inhibition at 10 µM in data set [2] was determined as 92.9%. In addition, the IC50 in data set [3] was determined as 200 nM.

As for `COc1nc(C(C)(C)NC(=O)c2nnc(C)o2)nc(C(=O)NCc2ccc(F)cc2)c1O`, in data set [1], the Activity result is listed as “Non-toxic”. The “inhibition (INH)” value in data set [2] was 94.1%.

With `Cc1nnc(C(=O)NC(C)(C)c2nc(NCc3ccc(F)cc3)c(O)c(C(=O)NCc3ccc(F)cc3)n2)o1`, in data set [1], the Activity entry is “Non-toxic”. Besides, the inhibition at 10 µM in data set [2] came to 47.5%.

In the case of `CC(=O)Oc1c(C(=O)NCc2ccc(F)cc2)nc(C(C)(C)NC(=O)c2nnc(C)o2)n(C)c1=O`, the Activity entry in data set [1] is “Non-toxic”. In addition, in data set [2], the inhibition at 10 µM worked out at 95.1%. For the same molecule, the IC50 in data set [3] turned out to be 1 nM.

As to `Cc1nnc(C(=O)NC(C)(C)c2nc(C(=O)NCc3ccc(F)cc3)c(OS(C)(=O)=O)c(=O)n2C)o1`, in data set [1], the Activity entry was “Non-toxic”. The inhibition at 10 µM in data set [2] was determined as 92.7%. In data set [3], the IC50 was 2.4 nM.

Regarding `Cc1nnc(C(=O)NC(C)(C)c2nc(C(=O)NCc3ccc(F)cc3)c(OC(=O)c3ccccc3)c(=O)n2C)o1`, the Activity entry in data set [1] is “Non-toxic”. For the same molecule, the inhibition at 10 µM in data set [2] was found to be 100%. Besides, in data set [3], the IC50 stood at 4e-05 nM.

With `Cc1cc(C)c(S(=O)(=O)Oc2c(C(=O)NCc3ccc(F)cc3)nc(C(C)(C)NC(=O)c3nnc(C)o3)n(C)c2=O)c(C)c1`, in data set [1], the Activity entry is recorded as “Non-toxic”. Moreover, the inhibition at 10 µM in data set [2] stood at 94.9%. For the same molecule, the IC50 in data set [3] turned out to be 0.04 nM.

As to `COc1nc(C(C)(C)NC(=O)c2nnc(C)o2)nc(C(=O)NCc2ccc(F)cc2)c1OC(C)=O`, the Activity entry in data set [1] was “Non-toxic”. Besides, in data set [2], the inhibition at 10 µM was 94.2%. Moreover, the IC50 in data set [3] stood at 7.3 nM.

Take `COc1nc(C(C)(C)NC(=O)c2nnc(C)o2)nc(C(=O)NCc2ccc(F)cc2)c1OS(C)(=O)=O`: the Activity entry in data set [1] is reported as “Non-toxic”. The inhibition at 10 µM in data set [2] is 88.3%. Besides, the IC50 in data set [3] came to 32.8 nM.

On to `COc1nc(C(C)(C)NC(=O)c2nnc(C)o2)nc(C(=O)NCc2ccc(F)cc2)c1OC(=O)c1ccccc1`, for which the Activity result in data set [1] was “Non-toxic”. Moreover, the inhibition at 10 µM in data set [2] was 93.4%. The IC50 in data set [3] came to 14.7 nM.

For the molecule `COc1nc(C(C)(C)NC(=O)c2nnc(C)o2)nc(C(=O)NCc2ccc(F)cc2)c1OS(=O)(=O)c1c(C)cc(C)cc1C`, in data set [1], the Activity result is on record as “Non-toxic”. The inhibition at 10 µM in data set [2] is 79.7%. In addition, the IC50 in data set [3] worked out at 1200 nM.

`CCN(CC)C(=O)C(=O)NC(C)(C)c1nc(C(=O)OC)c(OC(=O)c2ccccc2)c(=O)n1C`: the Activity result in data set [1] is listed as “Non-toxic”. Moreover, in data set [2], the inhibition at 10 µM is -2.7%.

On to `CCN(CC)C(=O)C(=O)NC(C)(C)c1nc(C(=O)NCc2ccc(F)cc2)c(O)c(=O)n1C`, for which, in data set [1], the Activity result is listed as “Non-toxic”. In addition, the inhibition at 10 µM in data set [2] came out at 95.5%. For the same molecule, the IC50 in data set [3] turned out to be 0.5 nM.

As to `CCN(CC)C(=O)C(=O)NC(C)(C)c1nc(C(=O)NCc2ccc(F)cc2)c(OC(C)=O)c(=O)n1C`, the Activity entry in data set [1] is “Non-toxic”. Besides, in data set [2], the inhibition at 10 µM was 94.2%. Besides, in data set [3], the IC50 was determined as 0.062 nM.

As to `CCN(CC)C(=O)C(=O)NC(C)(C)c1nc(C(=O)NCc2ccc(F)cc2)c(OS(C)(=O)=O)c(=O)n1C`, in data set [1], the Activity result is on record as “Non-toxic”. For the same molecule, the inhibition at 10 µM in data set [2] was determined as 93.7%. Also, the IC50 in data set [3] turned out to be 0.64 nM.

For `CCN(CC)C(=O)C(=O)NC(C)(C)c1nc(C(=O)NCc2ccc(F)cc2)c(OC(=O)c2ccccc2)c(=O)n1C`, the Activity entry in data set [1] is “Non-toxic”. Also, in data set [2], the inhibition at 10 µM was 92.8%. For the same molecule, the IC50 in data set [3] is 8e-05 nM.

For `CCN(CC)C(=O)C(=O)NC(C)(C)c1nc(C(=O)NCc2ccc(F)cc2)c(OS(=O)(=O)c2c(C)cc(C)cc2C)c(=O)n1C`, in data set [1], the Activity result is reported as “Non-toxic”. The inhibition at 10 µM in data set [2] came out at 77.7%. Besides, in data set [3], the IC50 stood at 0.3 nM.

For the molecule `CCN(CC)C(=O)C(=O)NC(C)(C)c1nc(OC)c(OC(=O)c2ccccc2)c(C(=O)OC)n1`, in data set [1], the Activity result was “Non-toxic”. Besides, in data set [2], the inhibition at 10 µM came to 19.8%.

As for `CCN(CC)C(=O)C(=O)NC(C)(C)c1nc(OC)c(O)c(C(=O)NCc2ccc(F)cc2)n1`, the Activity entry in data set [1] is given as “Non-toxic”. For the same molecule, the inhibition at 10 µM in data set [2] is 44.9%.

Turning to `CCN(CC)C(=O)C(=O)NC(C)(C)c1nc(OC)c(OC(C)=O)c(C(=O)NCc2ccc(F)cc2)n1`, the Activity result in data set [1] is “Non-toxic”. The inhibition at 10 µM in data set [2] came to 59.3%.

Consider `CCN(CC)C(=O)C(=O)NC(C)(C)c1nc(OC)c(OS(C)(=O)=O)c(C(=O)NCc2ccc(F)cc2)n1`, for which, in data set [1], the Activity result was “Non-toxic”. Also, in data set [2], the inhibition at 10 µM is 28.6%.

Take `CCN(CC)C(=O)C(=O)NC(C)(C)c1nc(OC)c(OC(=O)c2ccccc2)c(C(=O)NCc2ccc(F)cc2)n1`: the Activity entry in data set [1] is “Non-toxic”. In addition, in data set [2], the inhibition at 10 µM came out at 52.1%.

Consider `CCN(CC)C(=O)C(=O)NC(C)(C)c1nc(OC)c(OS(=O)(=O)c2c(C)cc(C)cc2C)c(C(=O)NCc2ccc(F)cc2)n1`, for which, in data set [1], the Activity result was “Non-toxic”. Besides, in data set [2], the inhibition at 10 µM came out at 6%.

Consider `Cc1nnc(C(=O)NC(C)(C)c2nc(C(=O)NCc3ccc(F)cc3)c(O)c(=O)n2C)o1` [RALTEGRAVIR POTASSIUM], for which the inhibition at 10 µM in data set [2] was found to be 95.1%. Also, the IC50 in data set [3] turned out to be 8 nM.

With `Cc1cn([C@H]2C[C@H](N=[N+]=[N-])[C@@H](CO)O2)c(=O)[nH]c1=O` [ZIDOVUDINE], the inhibition at 10 µM in data set [2] amounted to 100%.
